Screening data as filed in PubChem BioAssay.
A selection: hits, their analogues and other compounds. The true share with any hit is near 3.8%.
Yeast life ext: yeast lifespan extension; hit rate 0.68% among 130,000; inhibition of the nicotinamide effect, % at 10 µM; S. cerevisiae growth with nicotinamide, OD615; deaD strain in restrictive glucose medium; AID 775;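 active = inhibition above a set limit, placed 3 SD over the median of all compounds, cut at about 26% in these data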;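 note: 0% = nicotinamide-treated wells and 100% = cells grown without nicotinamide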
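Assay system: engineered S. cerevisiae DeaD replicative-lifespan strain, galactose-grown log-phase cells; Buffer or medium: CSMM-D glucose medium, restrictive; Probe or stimulus: nicotinamide 1.5 mM; Compound: single dose 10 µM compound, 0.25% DMSO; Schedule: 4 h preincubation then 48 h treatment at 30 °C; Technique: OD615 measurement.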
Yeast growth inh: yeast BB579 growth reduction in restrictive medium; S. cerevisiae BB579 growth, OD615, 48 h; inhibition, % at 10 µM; hit rate 0.51% among 140,000; AID 804;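 active = inhibition above a set limit, 3 SD over the mean compound inhibition, cut at about 44% in these data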
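Detection: OD615 turbidity measurement; Material: Saccharomyces cerevisiae DeaD strain BB579, replicative lifespan model yeast; Timing: 48 h exposure, 30 °C; Doses: single 10 µM dose; Medium: CSMM-D restrictive synthetic medium containing dextrose (glucose); Controls: amphotericin B at 10 µg/mL as positive control.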
RAM network inh: yeast RAM network inhibition | inhibition, % at 50 µM | hit rate 1.8% among 190,000 | AID 868 | S. cerevisiae dse1pr::URA3 reporter, 5-FOA growth OD615, 2 d; analog-sensitive cbk1-as2 kinase mutant strain;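 active = inhibition above a set limit, 3 SD over mean compound inhibition, cut at about 8.4% in these data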;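 note: 0% = DMSO-only wells with no growth and 100% = 10 µM 1-NA-PP1 full growth; inhibition rescues growth on 5-FOA so higher OD means more RAM inhibition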
Measles CPE: protection of cells from measles virus; Measles virus-infected cells, CPE protection, absorbance; protection (pct of control), % at 4 µM; hit rate 1.5% among 140,000; in the data active = protection mostly above about 24%, no sharp cut-off; inactive = mostly below about 26%
sdo1 growth: sdo1-depleted yeast growth rescue | S. cerevisiae sdo1-depleted JHY4D growth rescue, OD600 30 h; hits give high values; pdr5 snq2 efflux-pump mutant strain | z-score at 10 µM | hit rate 0.21% among 140,000 | AID 817;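 active = z-score above 3 at both the 24 hr and the 30 hr optical density reads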;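 note: z-score against mean and SD of all compound wells on the same plate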
Starred values were filed as active, the others as inactive; x = no result shown; [ ] = remark or other dose.

SMILES	Yeast life ext	Yeast growth inh	RAM network inh	Measles CPE	sdo1 growth
COc1cccc(N2CCN(C(=O)CCNS(=O)(=O)c3ccc4c(c3)c(=O)n(C)c(=O)n4C)CC2)c1	x	x	0	x	x
Cc1c(C(=O)O)sc(=S)n1-c1ccc(Cl)cc1	-2	-28	0	4	0.48
COC(=O)/C(C#N)=C/c1c(Oc2cc(C)cc(C)c2)nc2c(C)cccn2c1=O	2	-25	9.1*	7	-0.99
O=C1/C(=C/c2cccnc2)CCC/C1=C\c1cccnc1	74*	2	0	0	-0.93
Oc1ccc(/C=N/N=C(c2ccccc2)c2ccccc2)c(O)c1O	-13	90*	0	15	-1.4
CC(/C=C1\SC(=O)N(CCCC(=O)O)C1=O)=C\c1ccccc1	29*	-18	1	27	0.09
COc1cccc2cc(-c3nnc(SCC(=O)NCc4ccccc4)n3C)oc12	-2	-27	9.1*	7	0.05
COc1ccccc1OCCNc1cc(N2CCCCC2)ccc1[N+](=O)[O-]	-4	-12	11*	8	-0.12
COc1ccc(/C=N/Nc2nnc(Cc3ccc(OC)c(OC)c3)c(=O)[nH]2)cc1OC	4	-18	9.7*	7	1.9
COCCNC(=O)C(c1cccc(OC)c1)N(Cc1cccs1)C(=O)Cn1nnc2ccccc21 (stereo not given)	-3	-15	8.6*	26	1.2
COc1ccc(C2CC(=O)c3sc(NC(C)=O)nc3C2)cc1 (stereo not given)	2	-52	1	16	0.12
Cc1ccc(N2CCN(C(=O)c3ccccc3)CC2)c(C)c1	-9	-32	3	3	-0.4
COc1ccc2c(c1)[nH]c1c(Cl)ncnc12	-10	61*	-2	7	0.98
CCOC(=O)c1sc(NC(C)=O)nc1-c1ccccc1	-6	-35	1	18	-0.1
CCCCNC(=O)CSc1nnc(Cc2ccccc2)n1CC	x	-33	-1	18	0.9
CCOC(=O)/C(=C/c1ccc(OC(=O)c2ccccc2)cc1)C(C)=O	33*	17	2	11	-1.8
Cc1ccc(-c2ccc(=O)n(CCC(=O)NCCN3CCCCC3C)n2)cc1 (stereo not given)	-7	-73	-1	7	-0.74
COc1ccc(/C=N/NC(=O)c2nc(-c3ccccc3)n(-c3ccccc3)n2)cc1	0	-42	8	15	0.56
CCn1ncc(Br)c1C(=O)Nc1ccn(C23CC4CC(CC(C4)C2)C3)n1	-5	-9	1	41*	-1.2
CCOC(=O)C(=O)c1csc(NC(=O)CCSc2ccc(C)cc2)n1	x	x	2	x	x
Cc1cc(C)nc(NS(=O)(=O)c2ccc(NC(=O)CN3C(=O)S/C(=C\c4ccccc4)C3=O)cc2)n1	0	-18	9.9*	27	0.03
COC(=O)c1ccc(CN2CCN(Cc3ccc(C(=O)OC)o3)CC2)o1	5	7	2	8	0.07
CCn1c(SCC(=O)N2CCOCC2)nc2c(c1=O)SC(C)C2 (stereo not given)	0	-32	-1	15	-0.26
Cc1cc(C)c2nc(-c3ccccn3)cc(C(=O)NCCc3ccc(S(N)(=O)=O)cc3)c2c1	x	x	10*	x	x
CC(C)CNC(=O)CC(=O)N/N=C/c1cccs1	-1	-40	2	25*	0.2
SMILES	Yeast life ext	Yeast growth inh	RAM network inh	Measles CPE	sdo1 growth
Cc1ccc(NC(=O)Cc2ncc(C(F)(F)F)cc2Cl)cc1Cl	-18	-35	3	8	-0.83
Cn1cc(CNC(=O)c2cc(-c3ccc(Br)cc3)nc3ccccc23)cn1	x	x	8.8*	x	x
Cc1ccc(C(=O)n2nnc3ccccc32)cc1[N+](=O)[O-]	32*	-32	2	6	-0.67
COc1ccc(S(=O)(=O)N(CC(=O)O)c2ccc(C)cc2)cc1	-11	11	1	3	1.4
CCCOc1ccc(C(=O)C(CN2CCCC2)c2ccccc2)cc1 (stereo not given)	6	-39	1	3	-1.7
Cc1cc(Oc2nc3c(C)cccn3c(=O)c2/C=C(\C#N)S(=O)(=O)c2ccc(Cl)cc2)ccc1Cl	-1	-14	6	11	-2
CCn1c(SCC(N)=O)nc2sc3c(c2c1=O)CCCC3	-6	-58	3	4	-0.19
COc1ccc(OC)c(NC(=O)CSc2nnc(Cn3nnc4ccccc43)n2C)c1	-19	-1	1	16	-0.51
Cc1ccc(NC(=S)NCCSc2ccc(Cl)cc2)c(C)c1	1	43	11*	10	-2.3
Cn1c(CCCOc2ccc(Cl)cc2Cl)nnc1SCC(=O)Nc1ccc(F)c(Cl)c1	6	-19	9.0*	26	-0.15
CCOc1ccc(-c2noc(=O)[nH]2)cc1	-4	-2	0	38*	1.1
Cc1noc(C)c1COc1ccc(C(=O)Nc2ccccc2)cc1	x	x	4	x	x
CCc1cccc(NC(=O)c2cc(S(=O)(=O)N(C)C)ccc2N2CCCC2)c1	x	x	11*	x	x
COc1ccc(/C=C/C(=O)Nc2cc(C)nn2-c2nc3ccccc3[nH]2)cc1	-1	-8	5	13	-1.7
COc1ccc(S(=O)(=O)Nc2ccccc2OC)cc1NC(=O)c1cc2ccccc2oc1=O	-4	-47	2	20	0.46
CCN(CC)c1ccc(C(=O)N/N=C(\C)c2ccc(OC)c(OC)c2)cc1	-5	-27	2	14	0.91
CCN1C(=O)N[C@H](c2ccc(Br)cc2)C(C(C)=O)=C1C	40*	-20	0	18	0.3
CC1(C)CC(=O)C=C(NC2=CC3OC(c4ccccc4)OCC3OC2=O)C1 (stereo not given)	6	-22	4	5	-0.73
O=C(COC(=O)/C=C/c1ccccc1)Nc1cccc(Oc2ccccc2)c1	1	-30	8.9*	2	-0.77
O=C(Nc1ccc(Cl)cc1)Nc1ccccc1C(=O)NCc1ccco1	-9	-37	1	38*	0.06
Cc1ccc(C(=O)c2c(NC(=O)c3ccccc3C)sc(C)c2C)cc1	-25	-47	10*	5	0.58
CCOC(=O)c1nn(-c2ccc3c(c2)OCO3)cc1O	-12	-55	1	13	0.92[12.6 µM]
Cc1ccccc1CNC(=O)c1ccccc1N	-1	-23	-1	1	0.16
COc1cc(CNCc2ccccn2)ccc1OCC(=O)NC(C)(C)C	6	-33	0	31*	2.1
Cc1cc(C)cc(N=Cc2ccc([N+](=O)[O-])s2)c1	-11	100*	-1	18	-2.1
COc1ccc(/C=C/c2nc(-c3ccccc3O)n[nH]2)cc1	-2	-42	8.8*	2	-1.4
N#Cc1c(NC(=O)c2ccccc2Cl)n(Cc2ccccc2)c2nc3ccccc3nc12	2	-41	3	47*	-2.3
COc1ccccc1NC(=O)Cc1csc(NC(=O)c2ccccc2)n1	x	x	9.2*	x	x
CCN(CC)CCCNC(=O)CSc1nc(-c2ccc(F)cc2)cc(C(F)(F)F)n1	x	x	-1	x	x
C=CCNC(=S)N/N=C(\C)c1ccccn1	-10	93*	0	13	-0.75
